Source: PMC7657661 (Biochemical Journal, 2020)
Entries after “also recorded” stand apart in the source; their conditions may differ. Where two headings read alike, the source gives them in different places. Values belong to the compound of their own block, whether it stands above or below them.

Legend:
[1] = tested on: HepG2 cells; assay: Colony formation assay; format: cell-based, human; conditions: 5 and 10 µM, 10 days, culture medium with 0.5 mM citrate
Summary of the method: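 HepG2 cells were seeded at 5000 per well in six-well plates and grown for 10 days in normal medium supplemented with 0.5 mM citrate. The medium held 0.1% DMSO alone, or the test compound at 5 or 10 µM plus 0.1% DMSO, and was renewed every other day. Cells were washed in PBS, methanol-fixed and Giemsa-stained. Colonies were photographed, then the stain was extracted and quantified against the no-inhibitor control.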

[2] = biological target: SLC7A5 (Homo sapiens, UniProt Q01650); assay: [3H]-glutamine and [3H]-tryptophan uptake in HepG2 cells; format: cell-based; conditions: 10 µM, 30 min preincubation, washed, NMDG buffer pH 7.5
Summary of the method: (§1)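 HepG2 cells, 48 h after seeding, were preincubated 30 min with 10 µM test compound and washed; substrate uptake followed without inhibitor. [14C]-nicotinate and [3H]-arginine were run in NaCl buffer pH 7.5, and [3H]-glutamine and [3H]-tryptophan in NMDG buffer pH 7.5, each for 15 min. [14C]-lactate was run in NMDG buffer pH 6 for 3 min. Uptake was normalised to protein and compared with untreated control.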

[3] = tested on: MCTs; assay: [14C]-lactate uptake in HepG2 cells; format: cell-based, human; conditions: 10 µM, 30 min preincubation, washed, NMDG pH 6
Summary of the method: as §1

[4] = tested on: mouse NaCT; conditions: cited from earlier work
[5] = biological target: T1, SLC5A8 (Homo sapiens, UniProt Q8N695); assay: [14C]-nicotinate uptake in HepG2 cells; format: cell-based; conditions: 10 µM, 30 min preincubation, washed, NaCl buffer pH 7.5
T1 sequence (Q8N695 1-610): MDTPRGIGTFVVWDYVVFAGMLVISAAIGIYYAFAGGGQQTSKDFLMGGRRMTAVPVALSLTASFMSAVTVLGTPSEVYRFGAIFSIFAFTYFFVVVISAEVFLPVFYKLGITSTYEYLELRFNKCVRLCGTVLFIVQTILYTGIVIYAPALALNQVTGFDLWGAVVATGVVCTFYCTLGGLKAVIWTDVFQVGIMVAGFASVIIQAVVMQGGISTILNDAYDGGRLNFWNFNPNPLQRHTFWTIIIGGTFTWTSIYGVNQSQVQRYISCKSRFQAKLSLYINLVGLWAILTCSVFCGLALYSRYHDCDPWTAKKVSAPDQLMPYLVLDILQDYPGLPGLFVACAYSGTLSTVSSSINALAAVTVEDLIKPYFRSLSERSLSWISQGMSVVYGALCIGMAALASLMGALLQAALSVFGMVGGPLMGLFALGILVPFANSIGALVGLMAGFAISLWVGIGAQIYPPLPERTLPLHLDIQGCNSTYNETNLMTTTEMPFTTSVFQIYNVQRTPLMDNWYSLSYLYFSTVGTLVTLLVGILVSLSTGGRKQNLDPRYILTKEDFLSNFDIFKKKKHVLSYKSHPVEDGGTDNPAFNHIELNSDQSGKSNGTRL
Summary of the method: as §1

[6] = biological target: T2, mouse NaCT/Slc13a5 (Mus musculus, UniProt Q67BT3); assay: [14C]-citrate uptake in HEK293FT cells with ectopic expression of mouse Slc13a5; format: cell-based
T2 sequence (Q67BT3 1-572): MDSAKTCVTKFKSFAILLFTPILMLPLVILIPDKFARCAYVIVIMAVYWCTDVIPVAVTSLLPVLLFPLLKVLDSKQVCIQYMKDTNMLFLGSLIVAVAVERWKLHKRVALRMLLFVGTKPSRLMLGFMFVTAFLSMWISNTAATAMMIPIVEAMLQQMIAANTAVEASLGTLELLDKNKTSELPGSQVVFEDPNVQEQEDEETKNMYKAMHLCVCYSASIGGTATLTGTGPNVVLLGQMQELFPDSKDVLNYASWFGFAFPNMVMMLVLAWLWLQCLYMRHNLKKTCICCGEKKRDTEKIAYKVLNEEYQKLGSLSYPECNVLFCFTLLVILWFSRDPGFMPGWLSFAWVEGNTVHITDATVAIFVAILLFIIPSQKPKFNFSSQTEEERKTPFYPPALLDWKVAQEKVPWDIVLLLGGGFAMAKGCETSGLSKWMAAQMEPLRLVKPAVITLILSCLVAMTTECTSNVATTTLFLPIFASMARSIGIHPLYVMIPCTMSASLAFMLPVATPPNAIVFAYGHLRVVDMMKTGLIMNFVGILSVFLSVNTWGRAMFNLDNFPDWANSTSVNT
Summary of the method: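 Mouse Slc13a5 was transiently expressed in HEK293FT cells (CMV plasmid, Lipofectamine-3000) and assayed 48 h after transfection in NaCl buffer pH 7.5 without LiCl. Cells got a 30 min preincubation with 10 µM test compound or 100 µM reference NaCT inhibitor, two washes and 0 or 60 min recovery. Then 2 µM [14C]-citrate uptake ran 30 min, or with inhibitor co-present only during uptake. Na+-dependent uptake was normalised to protein.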

[7] = biological target: T3, SLC6A14 (Homo sapiens, UniProt Q9UN76); assay: [3H]-arginine uptake in HepG2 cells; format: cell-based; conditions: 10 µM, 30 min preincubation, washed, NaCl buffer pH 7.5
T3 sequence (Q9UN76 1-642): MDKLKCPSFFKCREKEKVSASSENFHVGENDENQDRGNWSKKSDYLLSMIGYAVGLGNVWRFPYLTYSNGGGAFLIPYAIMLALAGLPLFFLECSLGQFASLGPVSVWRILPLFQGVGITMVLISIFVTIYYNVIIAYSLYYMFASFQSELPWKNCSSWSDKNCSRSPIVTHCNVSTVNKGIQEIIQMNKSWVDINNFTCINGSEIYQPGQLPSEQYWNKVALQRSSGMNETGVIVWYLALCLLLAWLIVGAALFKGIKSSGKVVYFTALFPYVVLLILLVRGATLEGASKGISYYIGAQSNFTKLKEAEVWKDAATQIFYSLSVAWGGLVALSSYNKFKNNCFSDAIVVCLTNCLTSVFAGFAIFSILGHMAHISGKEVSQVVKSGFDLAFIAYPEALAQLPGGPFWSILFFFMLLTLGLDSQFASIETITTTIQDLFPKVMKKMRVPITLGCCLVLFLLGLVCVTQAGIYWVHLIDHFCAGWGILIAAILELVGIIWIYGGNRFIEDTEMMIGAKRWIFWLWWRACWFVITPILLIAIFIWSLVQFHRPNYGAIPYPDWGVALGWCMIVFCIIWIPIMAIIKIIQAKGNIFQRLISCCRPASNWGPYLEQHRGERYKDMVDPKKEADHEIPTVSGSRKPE
Summary of the method: as §1

[8] = biological target: T4, NaCT/SLC13A5 (Homo sapiens, UniProt Q86YT5); assay: [14C]-citrate uptake in HEK293FT cells with ectopic expression of human SLC13A5; format: cell-based
Summary of the method: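 Human SLC13A5 (CMV plasmid) was transiently expressed in HEK293FT cells by Lipofectamine-3000, assay 48 h post-transfection. Cells were preincubated 30 min in NaCl buffer (Hepes/Tris, pH 7.5) with the test compound (10 µM or a concentration series), washed twice, then given [14C]-citrate (2 µM) for 30 min at 37 °C without inhibitor. NMDG (Na+-free) uptake was subtracted and values normalised to protein. IC50 came from the dose-response.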

[9] = tested on: human NaCT; conditions: cited from earlier work
[10] = biological target: T4, NaCT/SLC13A5; assay: Na+-coupled [14C]-citrate uptake in HepG2 cells; format: cell-based; conditions: for effect on Na+-dependent citrate uptake, compound present only during uptake: PF06761281 100 µM, BI01383298 10 µM; for maximal inhibition of citrate uptake: inhibitor present only during uptake; for reversibility of inhibition of SLC13A5: preincubation 30 min, then uptake
Summary of the method: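 HepG2 cells seeded at 4 × 10^5/well and assayed 48 h later. [14C]-citrate uptake measured for 30 min at 37°C in NaCl buffer pH 7.5 (Hepes/Tris), with or without 10 mM LiCl. Inhibitor either co-incubated during uptake, or preincubated 30 min and washed twice before inhibitor-free uptake. Recovery runs: 10 µM for 30 min in buffer or medium, washed, then held 0, 30 or 60 min (buffer) or 0 or 24 h (medium). Na+-free NMDG-Cl uptake subtracted; values protein-normalized (BCA).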

[11] = tested on: NaCT; conditions: cited from earlier work
[12] = HepG2, 10 µM, 30 min preincubation, washed, NaCl buffer pH 7.5

T4 sequence (Q86YT5 whole entry): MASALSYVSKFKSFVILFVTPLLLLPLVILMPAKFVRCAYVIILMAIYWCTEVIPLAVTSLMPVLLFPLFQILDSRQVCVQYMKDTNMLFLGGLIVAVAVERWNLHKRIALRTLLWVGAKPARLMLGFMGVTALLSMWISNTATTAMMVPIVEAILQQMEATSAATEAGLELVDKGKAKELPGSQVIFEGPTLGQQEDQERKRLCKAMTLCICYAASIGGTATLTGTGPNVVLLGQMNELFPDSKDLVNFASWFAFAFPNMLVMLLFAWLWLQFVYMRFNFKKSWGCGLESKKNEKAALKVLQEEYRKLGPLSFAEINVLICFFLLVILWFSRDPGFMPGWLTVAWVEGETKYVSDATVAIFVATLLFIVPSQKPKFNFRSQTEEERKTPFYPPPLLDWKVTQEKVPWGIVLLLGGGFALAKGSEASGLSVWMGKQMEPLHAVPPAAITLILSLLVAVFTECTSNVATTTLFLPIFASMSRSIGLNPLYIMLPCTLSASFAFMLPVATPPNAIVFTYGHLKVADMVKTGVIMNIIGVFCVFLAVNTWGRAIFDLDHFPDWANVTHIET
SLC7A5, sequence (Q01650 whole entry): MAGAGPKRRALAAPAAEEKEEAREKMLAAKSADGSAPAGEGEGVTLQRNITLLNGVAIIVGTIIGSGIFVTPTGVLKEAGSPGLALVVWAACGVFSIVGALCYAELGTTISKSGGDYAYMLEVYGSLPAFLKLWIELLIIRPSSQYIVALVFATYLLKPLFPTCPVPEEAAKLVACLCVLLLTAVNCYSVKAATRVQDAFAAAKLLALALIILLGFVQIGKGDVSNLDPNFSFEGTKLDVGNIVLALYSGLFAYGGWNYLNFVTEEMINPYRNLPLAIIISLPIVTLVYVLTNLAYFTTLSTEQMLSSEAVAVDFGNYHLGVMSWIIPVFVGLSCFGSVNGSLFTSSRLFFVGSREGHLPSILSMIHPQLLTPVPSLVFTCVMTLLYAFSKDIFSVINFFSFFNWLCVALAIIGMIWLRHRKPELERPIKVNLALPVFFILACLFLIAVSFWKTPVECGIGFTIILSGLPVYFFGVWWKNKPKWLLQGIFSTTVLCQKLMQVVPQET

Glutamine (5 µM) uptake [2]: 306 ± 3 pmol/mg of protein/15 min
Tryptophan (5 µM) uptake [2]: 76 ± 3 pmol/mg of protein/15 min
Tryptophan (5 µM) uptake, % Control [2]: 95 ± 3 % Control
Nicotinate (8 µM) uptake [5]: 123 ± 4 pmol/mg of protein/15 min
Nicotinate (8 µM) uptake, % Control [5]: 100 ± 3 % Control
Arginine (5 µM) uptake [7]: 935 ± 51 pmol/mg of protein/15 min
Arginine (5 µM) uptake, % Control [7]: 101 ± 5 % Control
IC50 [8]: 171 ± 51 nM
effect on human NaCT/SLC13A5 transporter activity ([8]; HEK293FT, 10 µM): complete inhibition
preincubation time at which maximal inhibition is evident ([10]; HepG2, 10 µM inhibitor, washed, uptake without inhibitor): 30 min
Citrate (7 µM) uptake [10, 12]: 88.2 ± 5.6 pmol/mg of protein/30 min
Citrate (7 µM) uptake, % Control [10, 12]: 18 ± 1 % Control
IC50 lower in presence of Li+ than in its absence ([10]; HepG2, 30 min preincubation, inhibitor also present during uptake): 2 fold
inhibitory potency relative to PF06761281 ([10]; HepG2, BI01383298 10 µM vs PF06761281 100 µM): at least 10 times
effect on Na+-dependent citrate uptake, compound present only during uptake ([10]; HepG2): inhibited
maximal inhibition of citrate uptake ([10]; HepG2, absence of Li+): ~60%
maximal inhibition of citrate uptake ([10]; HepG2, presence of Li+): ~60%
increase in inhibitory potency with preincubation ([10]; HepG2, preincubated vs not preincubated, both in absence or presence of Li+): ~10 fold
IC50 ([10]; IC50 for human NaCT (summary), human NaCT, HepG2 and HEK293 cells): ~100 nM
type of inhibition of NaCT/SLC13A5 ([10]; kinetic analysis, Eadie–Hofstee plot): non-competitive
reversibility of inhibition of SLC13A5 ([10]; washed): irreversible
Structure (SMILES): O=C(NCc1ccc(F)cc1)C1CCN(S(=O)(=O)c2cc(Cl)cc(Cl)c2)CC1 [BI01383298, 1-(3,5-Dichlorophenylsulfonyl)-N-(4-fluorobenzyl)piperidine-4-carboxamide]
effect on HepG2 cell proliferation [1]: decreased cell proliferation; also recorded: robust inhibition of cell proliferation; also recorded: does block the proliferation
Lactate (3 µM) uptake [3]: 137 ± 7 pmol/mg of protein/3 min
Lactate (3 µM) uptake, % Control [3]: 97 ± 5 % Control
effect on mouse NaCT ([4]; ref Structural Genomics Consortium): no effect
effect on mouse NaCT/Slc13a5 ([6]; 10 µM, 30 min preincubation, uptake without inhibitor): not affected; also recorded: not inhibited; also recorded: little or no inhibition
IC50 ([9]; read-out: IC50 for human NaCT, ref Structural Genomics Consortium): 25 to 60 nM

effect on activity of mouse NaCT/Slc13a5 ([6]; 100 µM): able to inhibit
inhibitory potency for mouse NaCT/Slc13a5 compared with human NaCT/SLC13A5 ([6]; 100 µM): greater than for human NaCT/SLC13A5
effect on Na+-dependent citrate uptake, compound present only during uptake ([10]; HepG2): inhibited
reversibility of inhibition of SLC13A5 ([10]; washed): at least partly reversible
Structure (SMILES): COc1ncc(C)cc1CC[C@@](O)(CC(=O)O)C(=O)O [PF06761281, (2R)-2-Hydroxy-2-[2-(2-methoxy-5-methyl-3-pyridinyl)ethyl]succinic acid]
increase in inhibitor potency over PF-06649298 ([9]; optimized derivative): ~4 fold

Structure (SMILES): CC(C)(C)c1ccc(CC[C@@](O)(CC(=O)O)C(=O)O)cc1 [PF-06649298]
species selectivity (mouse and human NaCTs) [4]: no species selectivity
IC50 ([9]; read-out: IC50 for NaCT-mediated citrate uptake, human NaCT): 400 to 10000 nM

Structure (SMILES): O=C(O)CC(O)(CC(=O)O)C(=O)O [citrate]
lower affinity of human NaCT for citrate than mouse NaCT ([9]; kinetic experiments under identical conditions): at least 30 fold

Structure (SMILES): CN(C)C(=N)N=C(N)N [metformin]
effect on expression of NaCT in HepG2 cells [11]: suppresses the expression of NaCT
